According to ChEMBL document CHEMBL4765366, “Targeting fungal virulence factor by small molecules: Structure-based discovery of novel secreted aspartic protease 2 (SAP2) inhibitors” (Eur J Med Chem, 2020):
Activity calls are given as the source filed them. The rule behind the calls is not given here.

Key:
[1] = Inhibition of recombinant Candida albicans SAP2 using Dabcyl-Arg-Lys-Pro-Ala-Leu-Phe-Phe-Arg-Leu-Glu (EDANS)-Arg-OH as substrate incubated for 30 mins followed by substrate addition and measured after 30 mins by spectrophotometry
Candida albicans [2] = assay: Inhibition of recombinant Candida albicans SAP2 at 100 uM using Dabcyl-Arg-Lys-Pro-Ala-Leu-Phe-Phe-Arg-Leu-Glu (EDANS)-Arg-OH as substrate incubated for 30 mins followed by substrate addition and measured after 30 mins by spectrophotometry relative to control; details: time 60.0 min
How it was run: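 FRET assay with purified expressed C. albicans SAP2 in 50 mM sodium citrate, 50 mM NaCl, pH 4.5. Compound (diluted in DMSO) was preincubated with enzyme 30 min before adding the Dabcyl/EDANS peptide substrate (18.75 μM solution in DMSO). Reaction ran 30 min at 30 °C, then fluorescence was read at ex 340, em 485 nm. Pepstatin A was the positive control.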

Candida albicans [3] = assay: Antibiofilm activity against azole resistant Candida albicans 0304103 assessed as inhibition of biofilm formation incubated for 24 hrs by XTT-dye based assay; format: functional, organism-based; details: dose 4-64 µg/ml
How it was run: (§1)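 Cell suspensions (1.0 × 10^5 CFU/mL) were adhered for 90 min at 37°C, then rinsed three times with PBS. Compounds were added at a range of concentrations from 2 mg/mL DMSO stocks, with fluconazole as the positive control. Plates were cultured 24 h at 37°C, and biofilm was measured semi-quantitatively by XTT reduction.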

Candida tropicalis [4] = assay: Antibiofilm activity against azole resistant Candida tropicalis 10186 assessed as inhibition of biofilm formation incubated for 24 hrs by XTT-dye based assay; format: functional, organism-based; details: dose 4-64 µg/ml; how it was run: as §1
Candida albicans [5] = assay: Antibiofilm activity against azole resistant Candida albicans 0304103 assessed as inhibition of biofilm formation at 64 ug/ml incubated for 24 hrs by XTT-dye based assay relative to control; format: functional; how it was run: as §1
Candida tropicalis [6] = assay: Antibiofilm activity against azole resistant Candida tropicalis 10186 assessed as inhibition of biofilm formation at 64 ug/ml incubated for 24 hrs by XTT-dye based assay relative to control; format: functional; how it was run: as §1
Candida albicans [7] = assay: Downregulation of SAP2 in azole resistant Candida albicans 0304103 at 64 ug/ml by qRT-PCR analysis; format: functional; details: dose 64.0 µg/ml
Candida albicans [8] = assay: Antifungal activity against azole resistant Candida albicans 0304103 infected in ICR mouse assessed as reduction in fungal burden in kidney at 10 mg/kg, ip administered for 4 days; format: functional, organism-based; details: time 4.0 day
How it was run: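 Female ICR mice (20–25 g) were immunosuppressed with cyclophosphamide, 100 mg/kg ip in saline. After 24 h they were infected iv with 0.2 mL of 1×10^5 CFU/mL cells. Starting 24 h after infection, mice (4 per group) received the drug ip once daily for four days; controls received saline or fluconazole 10 mg/kg. Kidneys were homogenized and plated on YPD at 30°C for log10 CFU.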

Compound | IC50 [1] | inhibition (Candida albicans [2]) | other results
COc1cc([C@H]2C(C(=O)c3ccc([N+](=O)[O-])cc3)=C(O)C(=O)N2CCCCCC(=O)O)ccc1O | 64 µM |  | 
COc1ccc(CN2C(=O)/C(=C/c3ccc(OCC(=O)O)cc3OCC(=O)O)c3ccc(-c4ccc(C)cc4)cc32)cc1 |  | 29% | 
O=C1/C(=C\c2ccc(O)cc2)C(c2ccccc2)=NN1c1ccccc1 |  | 12% | 
O=C(O)COc1ccccc1/C=C1\C(=O)N(c2ccc(F)cc2)N=C1c1ccccc1 |  | 46% | 
COc1ccc(N2N=C(c3ccccc3)/C(=C/c3ccc(OCC(=O)O)c(OCC(=O)O)c3)C2=O)cc1 | 21.5 µM | 88% | 
CN(C)c1ccc(/C=C2\C(=O)N(c3ccccc3)N=C2c2ccccc2)cc1 |  | 11% | 
Cc1ccc(-c2ccc3c(c2)N(Cc2ccc(Cl)cc2)C(=O)/C3=C/c2ccc(OCC(=O)O)cc2OCC(=O)O)cc1 |  | 100% | inhibition (Candida albicans [3]): Dose-dependent effect; inhibition (Candida tropicalis [4]): Dose-dependent effect; inhibition at 64 µg/mL (Candida albicans [5]): > 50%; inhibition at 64 µg/mL (Candida tropicalis [6]): > 50%; Activity (Candida albicans [7]): Active
Cc1ccc(N2N=C(c3ccccc3)/C(=C/c3ccccc3OCC(=O)O)C2=O)cc1 | 72.3 µM | 63% | 
Cc1ccc(CN2C(=O)C(=Cc3ccc(OCC(=O)O)cc3OCC(=O)O)C(=O)N2Cc2ccc(C)cc2)cc1 | 17.4 µM | 94% | 
O=C(O)COc1ccc(/C=C2\C(=O)N(c3ccccc3)N=C2c2ccccc2)cc1OCC(=O)O | 18.5 µM | 86% | 
COc1ccc(N2N=C(c3ccccc3)/C(=C/c3ccc(OCC(=O)O)cc3OCC(=O)O)C2=O)cc1 | 15.7 µM | 94% | 
Cc1ccc(N2N=C(c3ccccc3)/C(=C/c3ccc(OCC(=O)O)cc3)C2=O)cc1 | 21.6 µM | 93% | 
O=C(O)COc1ccc(/C=C2\C(=O)N(c3ccc(Cl)cc3)N=C2c2ccccc2)c(OCC(=O)O)c1 | 10.8 µM | 99% | 
O=C(O)COc1ccc(/C=C2\C(=O)N(c3ccc(Cl)cc3)N=C2c2ccccc2)cc1 | 13 µM | 96% | 
CCc1ccc(/C=C2\C(=O)N(c3ccccc3)N=C2c2ccccc2)cc1 |  | 7% | 
O=C1/C(=C\c2ccc(Br)cc2)C(c2ccccc2)=NN1c1ccccc1 |  | 10% | 
Cc1ccc(-c2ccc3c(c2)N(Cc2ccc(S(C)(=O)=O)cc2)C(=O)/C3=C/c2ccc(OCC(=O)O)cc2OCC(=O)O)cc1 |  | 100% | inhibition (Candida albicans [3]): Dose-dependent effect; inhibition (Candida tropicalis [4]): Dose-dependent effect
O=C(O)COc1ccc(/C=C2\C(=O)N(c3ccc(Cl)cc3)N=C2c2ccccc2)cc1OCC(=O)O | 46.9 µM | 70% | 
Cc1ccc(-c2ccc3c(c2)N(Cc2ccc(C(F)(F)F)cc2)C(=O)/C3=C/c2ccc(OCC(=O)O)cc2OCC(=O)O)cc1 |  | 100% | inhibition (Candida albicans [3]): Dose-dependent effect; inhibition (Candida tropicalis [4]): Dose-dependent effect; inhibition at 64 µg/mL (Candida tropicalis [6]): > 50%; Activity (Candida albicans [7]): Active
CCOc1ccc(/C=C2\C(=O)N(c3ccccc3)N=C2c2ccccc2)cc1 |  | 5% | 
O=C(O)COc1ccc(/C=C2\C(=O)N(c3ccccc3)N=C2c2ccccc2)c(OCC(=O)O)c1 | 10.1 µM | 99% | 
O=C(O)COc1ccc(/C=C2\C(=O)N(c3ccc(F)cc3F)N=C2c2ccccc2)c(OCC(=O)O)c1 | 32.7 µM | 86% | 

Compound | IC50 [1] | inhibition (Candida albicans [2]) | other results
CC(C)CC(=O)N[C@H](C(=O)N[C@H](C(=O)N[C@@H](CC(C)C)[C@@H](O)CC(=O)N[C@@H](C)C(=O)N[C@@H](CC(C)C)[C@@H](O)CC(=O)O)C(C)C)C(C)C [PEPSTATIN] | 0.022 µM | 100% | 
O=C(O)COc1ccc(/C=C2\C(=O)N(c3cccc(Cl)c3)N=C2c2ccccc2)cc1 | 26.4 µM | 90% | 
O=C(O)COc1ccc(/C=C2\C(=O)N(c3ccccc3)N=C2c2ccccc2)cc1 | 18.2 µM | 94% | 
O=C(O)COc1ccccc1/C=C1\C(=O)N(c2ccc(Cl)cc2)N=C1c1ccccc1 | 75.2 µM | 60% | 
O=C(O)COc1ccc(/C=C2\C(=O)N(c3ccc(F)cc3)N=C2c2ccccc2)c(OCC(=O)O)c1 | 17.9 µM | 93% | 
OC(Cn1cncn1)(Cn1cncn1)c1ccc(F)cc1F |  |  | Activity (Candida albicans [8]): Active
Cc1ccc(N2N=C(c3ccccc3)/C(=C/c3ccc(OCC(=O)O)c(OCC(=O)O)c3)C2=O)cc1 | 22.3 µM | 85% | 
O=C(O)COc1ccccc1/C=C1\C(=O)N(c2ccccc2)N=C1c1ccccc1 | 62.1 µM | 68% | 
Cc1ccc(CN2C(=O)/C(=C\c3ccc(OCC(=O)O)cc3OCC(=O)O)N(Cc3ccc(C)cc3)C2=O)cc1 | 23.8 µM | 91% | 
O=C(O)COc1ccc(/C=C2\C(=O)N(c3ccc(F)cc3)N=C2c2ccccc2)cc1OCC(=O)O | 33.7 µM | 83% | 
O=C(O)COc1ccc(/C=C2\C(=O)N(c3ccc(F)cc3)N=C2c2ccccc2)cc1 | 39.6 µM | 71% | 
Cc1ccc(-c2ccc3c(c2)N(Cc2ccc(C#N)cc2)C(=O)/C3=C/c2ccc(OCC(=O)O)cc2OCC(=O)O)cc1 |  | 100% | inhibition (Candida albicans [3]): Dose-dependent effect; inhibition (Candida tropicalis [4]): Dose-dependent effect; inhibition at 64 µg/mL (Candida albicans [5]): > 50%; Activity (Candida albicans [7]): Active
Cc1ccc(-c2ccc3c(c2)N(Cc2ccc(F)cc2)C(=O)/C3=C/c2ccc(OCC(=O)O)cc2OCC(=O)O)cc1 |  | 58% | 
O=C(O)COc1ccc(/C=C2\C(=O)N(c3cccc(Cl)c3)N=C2c2ccccc2)c(OCC(=O)O)c1 | 11.5 µM | 99% | 
O=C(O)COc1ccc(/C=C2\C(=O)N(c3cccc(Cl)c3)N=C2c2ccccc2)cc1OCC(=O)O | 22.7 µM | 82% | 
COc1ccc(N2N=C(c3ccccc3)/C(=C/c3ccc(OCC(=O)O)cc3)C2=O)cc1 | 20.4 µM | 95% | 
Cc1ccc(N2N=C(c3ccccc3)/C(=C/c3ccc(OCC(=O)O)cc3OCC(=O)O)C2=O)cc1 | 13.5 µM | 99% | 
CC(=O)c1ccc(CN2C(=O)/C(=C/c3ccc(OCC(=O)O)cc3OCC(=O)O)c3ccc(-c4ccc(C)cc4)cc32)cc1 |  | 90% | Activity (Candida albicans [7]): Active
CCn1cc(/C=C(\NC(=O)c2ccccc2OC)C(=O)NCCO)c2ccccc21 | 46.1 µM |  | 
COc1ccc(N2N=C(c3ccccc3)/C(=C/c3ccccc3OCC(=O)O)C2=O)cc1 | 70.7 µM | 64% | 
O=C(O)COc1ccccc1/C=C1\C(=O)N(c2cccc(Cl)c2)N=C1c1ccccc1 | 55.5 µM | 70% | 
